In PubChem BioAssay AID1765 (Sanford-Burnham Center for Chemical Genomics, 2009):
Calls of active or inactive are those of the source.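 Rule for the calls: active = maximal cell kill higher at a 0.156 ng/ml dose of TRAIL, the death-signal protein, than with no TRAIL; inactive = the rest.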

How the values were obtained:
[1] = system: PPC-1 cytotoxicity with TRAIL, ATPLite luminescence, 24 h; test: TRAIL dependence of compound-driven PPC-1 killing – cell-based, ATPlite luminescence, 24 h, mechanism study for TRAIL sensitizer project, dose response (AID 1765)
Method in brief: (§1)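 Timing: compound pre-incubation 4 h before TRAIL, then 24 h TRAIL exposure. Material: PPC-1 cell line. Controls: doxorubicin 10 µM with TRAIL, full kill. Dosing: 2-fold series from 10 µM, 0.5% DMSO. Also added: TRAIL at 0.156 ng/mL, or no TRAIL (0 ng/mL). Measured by: ATPlite luminescence.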

[2] = as above; settings: PPC-1 cytotoxicity with TRAIL, ATPLite luminescence, 24 h
Method in brief: as §1

[3] = measured here: cytotoxicity without TRAIL
[4] = measured here: max cytotoxicity with TRAIL
[5] = measured here: max cytotoxicity without TRAIL

| Structure (SMILES) | EC50 [1] | EC50 [1, 3] [nM] | maximal effect [2, 4] [%] | maximal effect [2, 5] [%] |
| --- | --- | --- | --- | --- |
| CCSc1nc(-c2ccccc2)nc(C(Cl)Cl)n1 | 2580 nM | 2500 | 46.7 | 34.2 |
| CSc1nc(-c2ccccc2)nc(C(Cl)Cl)n1 | > 10000 nM (inactive) | > 10000 | – | – |
| CSc1nc(-c2ccc(C)cc2)nc(C(Cl)Cl)n1 | 1000 nM | 810 | 94.5 | 50.4 |
